Laboratory results published in ChEMBL document CHEMBL3232988, “Design, synthesis and biological evaluation of a series of pyrano chalcone derivatives containing indole moiety as novel anti-tubulin agents” (Bioorg Med Chem, 2014).

System: HepG2
Test: Antiproliferative activity against human HepG2 cells after 24 hrs by MTT assay
Type: functional, cell-based
Details: HepG2, 24 h
Outline: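 Seeded at 1 × 10⁴ cells per well, incubated 24 h before treatment. MTT (20 µL of 5 mg/mL in PBS) added per well and incubated until purple precipitate appeared. Medium removed, precipitate dissolved in 150 µL DMSO, shaken 10 min, absorbance read at 570 nm. Growth expressed as percentage of untreated control.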

Row | SMILES | IC50
1 | COc1ccc(C(=O)/C=C/c2cn(Cc3ccccc3)c3ccccc23)c2c1C=CC(C)(C)O2 | 1780 nM
2 | COc1ccc(C(=O)/C=C/c2ccc3ccn(Cc4cccc(F)c4)c3c2)c2c1C=CC(C)(C)O2 | > 10000 nM
3 | COc1ccc(C(=O)/C=C/c2ccc3ccn(C)c3c2)c2c1C=CC(C)(C)O2 | 8850 nM
4 | CC(C)Oc1ccc(C(=O)/C=C/c2ccc3c(ccn3C)c2)c2c1C=CC(C)(C)O2 | 780 nM
5 | COc1ccc(C(=O)/C=C/c2cccc3c2ccn3Cc2cccc(Br)c2)c2c1C=CC(C)(C)O2 | > 10000 nM
6 | COc1ccc(C(=O)/C=C/c2cn(Cc3cccc(C(F)(F)F)c3)c3ccccc23)c2c1C=CC(C)(C)O2 | 2180 nM
7 | CCn1ccc2c(/C=C/C(=O)c3ccc(OC)c4c3OC(C)(C)C=C4)cccc21 | 5540 nM
8 | COc1ccc(C(=O)/C=C/c2cn(CCN3CCOCC3)c3ccccc23)c2c1C=CC(C)(C)O2 | 3230 nM
9 | COc1ccc(C(=O)/C=C/c2cccc3cc[nH]c23)c2c1C=CC(C)(C)O2 | 7620 nM
10 | COc1ccc(C(=O)/C=C/c2cn(Cc3ccccc3Cl)c3ccccc23)c2c1C=CC(C)(C)O2 | 1940 nM
11 | COc1ccc(C(=O)/C=C/c2cn(Cc3ccccc3C(F)(F)F)c3ccccc23)c2c1C=CC(C)(C)O2 | > 10000 nM
12 | COc1ccc(C(=O)/C=C/c2cn(CC(C)C)c3ccccc23)c2c1C=CC(C)(C)O2 | > 10000 nM
13 | COc1ccc(C(=O)/C=C/c2cn(Cc3ccc(Cl)cc3)c3ccccc23)c2c1C=CC(C)(C)O2 | > 10000 nM
14 | COc1cccc(S(=O)(=O)Oc2ccc(C(=O)/C=C/c3ccc4c(ccn4C)c3)c3c2C=CC(C)(C)O3)c1 | 750 nM
15 | COc1ccc(C(=O)/C=C/c2cn(Cc3ccc(Br)cc3)c3ccccc23)c2c1C=CC(C)(C)O2 | > 10000 nM
16 | Cn1ccc2cc(/C=C/C(=O)c3ccc(OS(=O)(=O)c4c(F)c(F)c(F)c(F)c4F)c4c3OC(C)(C)C=C4)ccc21 | 1530 nM
17 | COc1ccc(C(=O)/C=C/c2cn(Cc3ccc(F)cc3)c3ccccc23)c2c1C=CC(C)(C)O2 | > 10000 nM
18 | COc1ccc(C(=O)/C=C/c2cccc3ccn(Cc4cccc(Br)c4)c23)c2c1C=CC(C)(C)O2 | > 10000 nM
19 | COc1ccc(C(=O)/C=C/c2cccc3ccn(C)c23)c2c1C=CC(C)(C)O2 | > 10000 nM

Row | SMILES | IC50
20 | COc1ccc(C(=O)/C=C/c2cn(Cc3cccc(Br)c3)c3ccccc23)c2c1C=CC(C)(C)O2 | 1380 nM
21 | COc1ccc(C(=O)/C=C/c2cn(C)c3ccccc23)c2c1C=CC(C)(C)O2 | 2230 nM
22 | CC(C)C(=O)Oc1ccc(C(=O)/C=C/c2ccc3c(ccn3C)c2)c2c1C=CC(C)(C)O2 | 370 nM
23 | COc1ccc(C(=O)/C=C/c2ccc3ccn(Cc4cccc(Br)c4)c3c2)c2c1C=CC(C)(C)O2 | > 10000 nM
24 | CCCCC(=O)Oc1ccc(C(=O)/C=C/c2ccc3c(ccn3C)c2)c2c1C=CC(C)(C)O2 | 920 nM
25 | COc1ccc(C(=O)/C=C/c2ccc3ccn(Cc4cccc(Cl)c4)c3c2)c2c1C=CC(C)(C)O2 | > 10000 nM
26 | COc1ccc(C(=O)/C=C/c2cn(CC=C(C)C)c3ccccc23)c2c1C=CC(C)(C)O2 | 2810 nM
27 | COc1ccc(C(=O)/C=C/c2ccc3[nH]ccc3c2)c2c1C=CC(C)(C)O2 | 1060 nM
28 | COc1ccc(C(=O)/C=C/c2cccc3c2ccn3Cc2cccc(Cl)c2)c2c1C=CC(C)(C)O2 | > 10000 nM
29 | COc1ccc(C(=O)/C=C/c2cccc3ccn(Cc4cccc(F)c4)c23)c2c1C=CC(C)(C)O2 | > 10000 nM
30 | COc1ccc(C(=O)/C=C/c2ccc3c(ccn3C)c2)c2c1C=CC(C)(C)O2 | 840 nM
31 | CCn1cc(/C=C/C(=O)c2ccc(OC)c3c2OC(C)(C)C=C3)c2ccccc21 | 3010 nM
32 | COc1ccc(C(=O)/C=C/c2cccc3ccn(Cc4cccc(Cl)c4)c23)c2c1C=CC(C)(C)O2 | > 10000 nM
33 | Cn1ccc2cc(/C=C/C(=O)c3ccc(OS(=O)(=O)c4cc(F)cc(F)c4)c4c3OC(C)(C)C=C4)ccc21 | 690 nM
34 | COc1ccc(C(=O)/C=C/c2cn(Cc3ccccc3Br)c3ccccc23)c2c1C=CC(C)(C)O2 | > 10000 nM
35 | CCn1ccc2cccc(/C=C/C(=O)c3ccc(OC)c4c3OC(C)(C)C=C4)c21 | > 10000 nM
36 | COc1cc([N+](=O)[O-])ccc1S(=O)(=O)Oc1ccc(C(=O)/C=C/c2ccc3c(ccn3C)c2)c2c1C=CC(C)(C)O2 | 570 nM
37 | COc1ccc(C(=O)/C=C/c2ccc3cc[nH]c3c2)c2c1C=CC(C)(C)O2 | 4950 nM
38 | CC(=O)Oc1ccc(C(=O)/C=C/c2ccc3c(ccn3C)c2)c2c1C=CC(C)(C)O2 | 520 nM

Row | SMILES | IC50
39 | COc1ccc(C(=O)/C=C/c2ccc3c(ccn3CCN3CCCCC3)c2)c2c1C=CC(C)(C)O2 | 4450 nM
40 | COc1ccc(C(=O)/C=C/c2cn(Cc3ccccc3F)c3ccccc23)c2c1C=CC(C)(C)O2 | 2750 nM
41 | CCCCCOc1ccc(C(=O)/C=C/c2ccc3c(ccn3C)c2)c2c1C=CC(C)(C)O2 | 670 nM
42 | COc1ccc(C(=O)/C=C/c2cccc3c2ccn3C)c2c1C=CC(C)(C)O2 | 2750 nM
43 | CCCCOc1ccc(C(=O)/C=C/c2ccc3c(ccn3C)c2)c2c1C=CC(C)(C)O2 | 630 nM
44 | COc1ccc(C(=O)/C=C/c2cn(Cc3ccc(C(F)(F)F)cc3)c3ccccc23)c2c1C=CC(C)(C)O2 | 3460 nM
45 | CCCOc1ccc(C(=O)/C=C/c2ccc3c(ccn3C)c2)c2c1C=CC(C)(C)O2 | 460 nM
46 | CC(C)COc1ccc(C(=O)/C=C/c2ccc3c(ccn3C)c2)c2c1C=CC(C)(C)O2 | 970 nM
47 | COc1ccc(C(=O)/C=C/c2cn(Cc3cccc(Cl)c3)c3ccccc23)c2c1C=CC(C)(C)O2 | 2130 nM
48 | Cn1ccc2cc(/C=C/C(=O)c3ccc(OS(=O)(=O)c4cccc(C(F)(F)F)c4)c4c3OC(C)(C)C=C4)ccc21 | 1550 nM
49 | Cn1ccc2cc(/C=C/C(=O)c3ccc(OS(=O)(=O)c4ccc(Br)cc4C(F)(F)F)c4c3OC(C)(C)C=C4)ccc21 | 620 nM
50 | CCOc1ccc(C(=O)/C=C/c2ccc3c(ccn3C)c2)c2c1C=CC(C)(C)O2 | 750 nM
51 | COc1ccc(C(=O)/C=C/c2cn(Cc3cccc(F)c3)c3ccccc23)c2c1C=CC(C)(C)O2 | 3090 nM
52 | Cc1ccc(S(=O)(=O)Oc2ccc(C(=O)/C=C/c3ccc4c(ccn4C)c3)c3c2C=CC(C)(C)O3)cc1 | 860 nM
53 | COCn1cc(/C=C/C(=O)c2ccc(OC)c3c2OC(C)(C)C=C3)c2ccccc21 | 4700 nM
54 | CCn1ccc2ccc(/C=C/C(=O)c3ccc(OC)c4c3OC(C)(C)C=C4)cc21 | > 10000 nM
55 | COc1ccc(C(=O)/C=C/c2cccc3[nH]ccc23)c2c1C=CC(C)(C)O2 | 8380 nM
56 | COc1ccc(C(=O)/C=C/c2cccc3c2ccn3Cc2cccc(F)c2)c2c1C=CC(C)(C)O2 | > 10000 nM
57 | CC(C)c1ccc(S(=O)(=O)Oc2ccc(C(=O)/C=C/c3ccc4c(ccn4C)c3)c3c2C=CC(C)(C)O3)cc1 | 1870 nM
